“And” between values parts separate entries of the source, which are not always exact repeats. Equal values may be shown once.
Tests used:
U2OS = test: Multiplex assay against U2OS; assay type: toxicity, cell-based; conditions: human
How it was run: (§1)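 Live cells were stained at seeding with Hoechst33342, BioTracker Green Microtubule Cytoskeleton Dye, MitoTracker Red and Annexin V Alexa Fluor 680. Following compound addition, they were imaged on a CQ1 microscope at 37°C and 5% CO2 and gated by CellPathfinder machine learning into Hoechst high-intensity objects or normal cells, with normal cells split into healthy, pyknosed or fragmented nuclei and pyknosed cells into mitotic or apoptotic. Tubulin, mitochondrial-mass and membrane-permeability phenotypes are per cents of healthy-nucleus cells.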

Fibroblast = test: Multiplex assay against human fibroblast; assay type: toxicity, cell-based; how it was run: as §1
[1] = 24 h, 10 µM, compound concentration 10 uM
[2] = 48 h, 1 µM, compound concentration 1 uM
[3] = 48 h, 10 µM, compound concentration 10 uM
[4] = 12 h, 1 µM, compound concentration 1 uM
[5] = 12 h, 10 µM, compound concentration 10 uM
[6] = 24 h, 1 µM, compound concentration 1 uM

Question: Which “Population Hoechst High Intensity Objects (%)” value (U2OS; [1]) does the source give for `c1ccc2nc(N3CCNCC3)ccc2c1` [QUIPAZINE] here?
Answer: 0%

Question: And the “Population Membrane Permeable-Phenotype (%)” value (U2OS; [1])?
Answer: 1.06% and 3.32%

Question: And the “Population Mitochondria Different-Phenotype (%)” value (U2OS; [1])?
Answer: 0.43% and 6.16%

Question: And the “Population Mitotic Cells (%)” value (U2OS; [1])?
Answer: 59.18% and 52%

Question: What about the “Population Normal (%)” value (U2OS; [1]) of the same compound?
Answer: 100%

Question: And the “Population Pyknosed Nuclei (%)” value (U2OS; [1])?
Answer: 9.37% and 10.59%

Question: What about the “Population Tubulin-Different-Phenotype (%)” value (U2OS; [1]) of the same compound?
Answer: 1.28% and 0%

Question: What about the “Total Cell Count” value (U2OS; [1]) of the same compound?
Answer: 523 and 236

Question: What about the “Population Apoptotic (%)” value (U2OS; [2]) of the same compound?
Answer: 43.56% and 50%

Question: And the “Population Fragmented Nuclei (%)” value (U2OS; [2])?
Answer: 2.56% and 1.98%

Question: What about the “Population Healthy Nuclei (%)” value (U2OS; [2]) of the same compound?
Answer: 88.55% and 87.25%

Question: What about the “Population Hoechst High Intensity Objects (%)” value (U2OS; [2]) of the same compound?
Answer: 0%

Question: And the “Population Membrane Permeable-Phenotype (%)” value (U2OS; [2])?
Answer: 0.9% and 1.95%

Question: What about the “Population Mitochondria Different-Phenotype (%)” value (U2OS; [2]) of the same compound?
Answer: 0.2% and 3.9%

Question: And the “Population Mitotic Cells (%)” value (U2OS; [2])?
Answer: 56.44% and 50%

Question: And the “Population Normal (%)” value (U2OS; [2])?
Answer: 100%

Question: And the “Population Pyknosed Nuclei (%)” value (U2OS; [2])?
Answer: 8.9% and 10.76%

Question: And the “Population Tubulin-Different-Phenotype (%)” value (U2OS; [2])?
Answer: 0.9% and 0.32%

Question: And the “Population Apoptotic (%)” value (U2OS; [3])?
Answer: 39.47% and 52.17%

Question: What about the “Population Fragmented Nuclei (%)” value (U2OS; [3]) of the same compound?
Answer: 3.42% and 0.25%

Question: What about the “Population Healthy Nuclei (%)” value (U2OS; [3]) of the same compound?
Answer: 89.16% and 94.06%

Question: What about the “Population Hoechst High Intensity Objects (%)” value (U2OS; [3]) of the same compound?
Answer: 0% and 0.25%

Question: And the “Population Membrane Permeable-Phenotype (%)” value (U2OS; [3])?
Answer: 0.99% and 2.63%

Question: What about the “Population Mitochondria Different-Phenotype (%)” value (U2OS; [3]) of the same compound?
Answer: 0.11% and 1.84%

Question: And the “Population Mitotic Cells (%)” value (U2OS; [3])?
Answer: 60.53% and 47.83%

Question: And the “Population Normal (%)” value (U2OS; [3])?
Answer: 100% and 99.75%

Question: What about the “Population Pyknosed Nuclei (%)” value (U2OS; [3]) of the same compound?
Answer: 7.42% and 5.69%

Question: What about the “Population Tubulin-Different-Phenotype (%)” value (U2OS; [3]) of the same compound?
Answer: 1.42% and 0.79%

Question: And the “Total Cell Count” value (U2OS; [3])?
Answer: 1024 and 405

Question: What about the “Population Apoptotic (%)” value (Fibroblast; [4]) of the same compound?
Answer: 13.95% and 10%

Question: And the “Population Fragmented Nuclei (%)” value (Fibroblast; [4])?
Answer: 15.05% and 6.28%

Question: And the “Population Healthy Nuclei (%)” value (Fibroblast; [4])?
Answer: 64.08% and 79.23%

Question: What about the “Population Hoechst High Intensity Objects (%)” value (Fibroblast; [4]) of the same compound?
Answer: 0%

Question: What about the “Population Membrane Permeable-Phenotype (%)” value (Fibroblast; [4]) of the same compound?
Answer: 2.27% and 0.61%

Question: What about the “Population Mitochondria Different-Phenotype (%)” value (Fibroblast; [4]) of the same compound?
Answer: 9.09% and 6.71%

Question: What about the “Population Mitotic Cells (%)” value (Fibroblast; [4]) of the same compound?
Answer: 86.05% and 90%

Question: And the “Population Normal (%)” value (Fibroblast; [4])?
Answer: 100%

Question: What about the “Population Pyknosed Nuclei (%)” value (Fibroblast; [4]) of the same compound?
Answer: 20.87% and 14.49%

Question: And the “Population Tubulin-Different-Phenotype (%)” value (Fibroblast; [4])?
Answer: 9.09% and 19.51%

Question: What about the “Total Cell Count” value (Fibroblast; [4]) of the same compound?
Answer: 206 and 207

Question: And the “Population Fragmented Nuclei (%)” value (Fibroblast; [5])?
Answer: 10.34% and 8.29%

Question: And the “Population Healthy Nuclei (%)” value (Fibroblast; [5])?
Answer: 70.94% and 74.63%

Question: And the “Population Hoechst High Intensity Objects (%)” value (Fibroblast; [5])?
Answer: 0%

Question: And the “Population Membrane Permeable-Phenotype (%)” value (Fibroblast; [5])?
Answer: 3.47% and 5.23%

Question: What about the “Population Mitotic Cells (%)” value (Fibroblast; [5]) of the same compound?
Answer: 94.74% and 74.29%

Question: What about the “Population Normal (%)” value (Fibroblast; [5]) of the same compound?
Answer: 100%

Question: And the “Population Pyknosed Nuclei (%)” value (Fibroblast; [5])?
Answer: 18.72% and 17.07%

Question: And the “Population Tubulin-Different-Phenotype (%)” value (Fibroblast; [5])?
Answer: 13.19% and 23.53%

Question: What about the “Total Cell Count” value (Fibroblast; [5]) of the same compound?
Answer: 203 and 205

Question: And the “Population Apoptotic (%)” value (Fibroblast; [6])?
Answer: 15.79% and 12%

Question: What about the “Population Fragmented Nuclei (%)” value (Fibroblast; [6]) of the same compound?
Answer: 7.37% and 6.28%

Question: And the “Population Healthy Nuclei (%)” value (Fibroblast; [6])?
Answer: 75.12% and 82.51%

Question: What about the “Population Hoechst High Intensity Objects (%)” value (Fibroblast; [6]) of the same compound?
Answer: 0%

Question: And the “Population Membrane Permeable-Phenotype (%)” value (Fibroblast; [6])?
Answer: 4.91% and 2.72%

Question: And the “Population Mitochondria Different-Phenotype (%)” value (Fibroblast; [6])?
Answer: 6.75% and 7.61%

Question: What about the “Population Mitotic Cells (%)” value (Fibroblast; [6]) of the same compound?
Answer: 84.21% and 88%

Question: What about the “Population Normal (%)” value (Fibroblast; [6]) of the same compound?
Answer: 100%

Question: What about the “Population Pyknosed Nuclei (%)” value (Fibroblast; [6]) of the same compound?
Answer: 17.51% and 11.21%

Question: And the “Population Tubulin-Different-Phenotype (%)” value (Fibroblast; [6])?
Answer: 11.04% and 17.93%

Question: And the “Total Cell Count” value (Fibroblast; [6])?
Answer: 217 and 223

Question: And the “Population Apoptotic (%)” value (Fibroblast; [1])?
Answer: 17.65% and 35.71%

Question: What about the “Population Fragmented Nuclei (%)” value (Fibroblast; [1]) of the same compound?
Answer: 10.5% and 7.62%

Question: What about the “Population Healthy Nuclei (%)” value (Fibroblast; [1]) of the same compound?
Answer: 73.97% and 79.82%

Question: What about the “Population Hoechst High Intensity Objects (%)” value (Fibroblast; [1]) of the same compound?
Answer: 0%

Question: What about the “Population Membrane Permeable-Phenotype (%)” value (Fibroblast; [1]) of the same compound?
Answer: 3.7% and 3.37%

Question: And the “Population Mitochondria Different-Phenotype (%)” value (Fibroblast; [1])?
Answer: 3.09% and 6.74%

Question: And the “Population Mitotic Cells (%)” value (Fibroblast; [1])?
Answer: 82.35% and 64.29%

Question: What about the “Population Normal (%)” value (Fibroblast; [1]) of the same compound?
Answer: 100%

Question: And the “Population Pyknosed Nuclei (%)” value (Fibroblast; [1])?
Answer: 15.53% and 12.56%

Question: And the “Population Tubulin-Different-Phenotype (%)” value (Fibroblast; [1])?
Answer: 16.05% and 25.84%

Question: What about the “Total Cell Count” value (Fibroblast; [1]) of the same compound?
Answer: 219 and 223

Question: And the “Population Apoptotic (%)” value (Fibroblast; [2])?
Answer: 57.14% and 58.33%

Question: What about the “Population Fragmented Nuclei (%)” value (Fibroblast; [2]) of the same compound?
Answer: 12.6% and 5.91%

Question: And the “Population Healthy Nuclei (%)” value (Fibroblast; [2])?
Answer: 82.06% and 88.64%

Question: And the “Population Hoechst High Intensity Objects (%)” value (Fibroblast; [2])?
Answer: 0%

Question: What about the “Population Membrane Permeable-Phenotype (%)” value (Fibroblast; [2]) of the same compound?
Answer: 2.33% and 4.1%

Question: What about the “Population Mitotic Cells (%)” value (Fibroblast; [2]) of the same compound?
Answer: 42.86% and 41.67%

Question: And the “Population Normal (%)” value (Fibroblast; [2])?
Answer: 100%

Question: What about the “Population Pyknosed Nuclei (%)” value (Fibroblast; [2]) of the same compound?
Answer: 5.34% and 5.45%

Question: And the “Population Tubulin-Different-Phenotype (%)” value (Fibroblast; [2])?
Answer: 4.19% and 11.79%

Question: And the “Total Cell Count” value (Fibroblast; [2])?
Answer: 262 and 220

Question: And the “Population Apoptotic (%)” value (Fibroblast; [3])?
Answer: 35.71% and 45%

Question: And the “Population Fragmented Nuclei (%)” value (Fibroblast; [3])?
Answer: 10.74% and 6.5%

Question: What about the “Population Healthy Nuclei (%)” value (Fibroblast; [3]) of the same compound?
Answer: 84.07% and 85.37%

Question: And the “Population Hoechst High Intensity Objects (%)” value (Fibroblast; [3])?
Answer: 0%

Question: And the “Population Membrane Permeable-Phenotype (%)” value (Fibroblast; [3])?
Answer: 1.32% and 4.76%

Question: And the “Population Mitochondria Different-Phenotype (%)” value (Fibroblast; [3])?
Answer: 6.61% and 0.48%

Question: What about the “Population Mitotic Cells (%)” value (Fibroblast; [3]) of the same compound?
Answer: 64.29% and 55%

Question: What about the “Population Normal (%)” value (Fibroblast; [3]) of the same compound?
Answer: 100%

Question: And the “Population Pyknosed Nuclei (%)” value (Fibroblast; [3])?
Answer: 5.19% and 8.13%

Question: And the “Total Cell Count” value (Fibroblast; [3])?
Answer: 270 and 246
